How the values were obtained:
[1] = Partition coefficient (logP); type: physicochemical; conditions: octanol/water
Method in brief: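 Micro shake-flask: buffered aqueous compound solution (pH 6.50) shaken with an equal volume of water-saturated 1-octanol at room temperature, 3 × 120 s. Centrifuged 14000g, 15 min. Aqueous phase analysed by RP-HPLC against the unshaken solution (methanol 30, 50 or 70 wt%, 1.0 mL/min, UV 254 nm). Run in duplicate, or quadruplicate if needed.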

[2] = E1/2 for the half-wave potential at pH=7.0 in V57; type: ADME
[3] = Observed rate of hydrolysis (logKobs) (pH=4.0); type: ADME
Method in brief: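 Hydrolysis followed by cyclic voltammetry at 20 °C in deaerated 0.1 M acetate buffers (pH 5.0–3.5) or 0.02 M NaH2PO4 (pH 3.5, 3.0), ionic strength 0.1 M (NaNO3). Decrease of the parent cathodic peak tracked over time. Pseudo-first-order kobs from linear regression of log concentration versus time.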

[4] = HPLC capacity factor (logK); type: ADME
[5] = Electrochemically observed pKa (pKred) of aziridines; type: physicochemical; conditions: read-out: pKred
B16 = experiment: log 1/D125 or the dose (mmol/kg) to give 125%T/C ratio (B16) in vivo; type: functional, Mus musculus
Nucleic Acid = experiment: (§1) DNA cross link ratio at pH=5.0 and 50 umol/L compound; type: functional
Fungi = experiment: (§2) log 1/MIC for fungi in mmol/L; type: functional
L1210 [6] = experiment: log 1/D125 for the dose (mmol/kg) to give 125%T/C ratio (L1210) in vivo; type: functional, Mus musculus
L1210 [7] = experiment: log 1/ID75 for the in vitro clonogenic L1210 assay with ID75 in umol/L; type: functional, Mus musculus
[8] = log KGSH for the rate k of glutathione (GSH) consumption in 1/s; type: functional
[9] = log 1/LD50 for LD50 (mmol/kg); type: ADME
[10] = log 1/anion production.; type: functional
[11] = as §1; type: functional
[12] = as §2; type: functional

Row | SMILES | logP [1] | E 1/2 [2] | Log Kobs [3] | Log K [4] | pKa [5] | Log 1/D125 (mM kg-1) (B16) | DNA cross-link ratio (Nucleic Acid) | Log 1/MIC (mM L-1) (Fungi) | Log 1/D125 (L1210) (mM kg-1) (L1210 [6]) | Log 1/ID75 (uM L-1) (L1210 [7]) | Log k GSH (s-1) [8] | Log 1/LD50 (mM kg-1) [9] | Log 1/conc (mM min-1 L-1) [10] | lnK [11] | Log 1/MIC (mM L-1) [12]
1 | CCOC(=O)NC1=C(N2CC2)C(=O)C(NC(=O)OCC)=C(N2CC2)C1=O [DIAZIQUONE] | 0.04 | -0.149 | -4.25 | -0.48 | 8.3 | 2.32 | 0.14 | -0.29 | 2.26 | -0.57 | -4.64 | 1.54 | 1.56 |  | 
2 | COC(COC(N)=O)C1=C(N2CC2)C(=O)C(C)=C(N2CC2)C1=O (stereo not given) [CARBOQUONE] | -0.15 | -0.182 | -3.65 | -0.438 | 8.6 | 3.32 | 0.26 | -1.19 | 3.21 | 1.05 | -5.15 | 1.73 | 0.57 |  | 
3 | O=C1C(F)=C(N2CC2)C(=O)C(N2CC2)=C1N1CC1 |  | -0.171 | -3.75 |  | 7.8 |  | 0.17 | 1.79 | 1.95 | 2.32 | -2.24 | 1.62 | 1.72 |  | 
4 | CCC1=C(N2CC2)C(=O)C(Br)=C(N2CC2)C1=O |  | -0.21 | -4.3 |  | 8.8 | 2.6 | 0.15 | 1.57 | 1.41 | 2.82 | -3 | 1.39 | 2.42 |  | 
5 | CC1=C(N2CC2)C(=O)C(CCOC(N)=O)=C(N2CC2)C1=O |  | -0.213 | -4.05 |  | 8.9 | 3.49 | 0.27 |  | 2.86 | 1.82 | -4.92 | 1.99 | 1.02 |  | 
6 | O=C1C=C(N2CC2)C(=O)C=C1N1CC1 | 0.18 | -0.105 | -2.57 |  | 7.5 | 3.16 | 0.29 | 2.58 | 2.77 | 1.68 | -3.24 | 1.8 | 2.09 |  | 
7 | CC1=C(N2CC2C)C(=O)C(Br)=C(N2CC2C)C1=O (stereo not given) |  | -0.194 | -3.85 |  | 9.2 | 1.71 |  | 1.01 | 1.79 | 2.66 |  | 1.59 | 2.5 | 0.03 | 
8 | NC(=O)OCCC1=C(N2CC2)C(=O)C(Br)=C(N2CC2)C1=O |  | -0.201 | -4.49 |  | 8.9 | 2.68 |  | 0.25 | 2 | 2.45 | -3.6 | 1.05 | 2.48 |  | 
9 | CCC1=C(N2CC2)C(=O)C(C)=C(N2CC2)C1=O |  | -0.227 | -3.59 | 0.291 | 8.7 | 3.25 | 0.23 | 0.77 |  |  | -5 | 1.46 | 0.87 |  | 
10 | CC1=C(N2CC2C)C(=O)C(CCOC(N)=O)=C(N2CC2C)C1=O (stereo not given) |  | -0.235 | -3.67 |  | 9.7 | 2.31 | 0.13 |  | 1.89 |  |  |  | 0.56 |  | 
11 | O=C1C(Br)=C(N2CC2)C(=O)C(Br)=C1N1CC1 |  |  | -4.7 | 0.474 |  |  |  |  |  | 0.35 |  |  | 2.87 |  | 1.54
12 | CCOC(=O)NC1=C(N2CC2C)C(=O)C(NC(=O)OCC)=C(N2CC2C)C1=O (stereo not given) |  | -0.145 | -3.57 |  | 8.5 | 1.94 | 0.02 |  | 1.59 |  |  | 0.69 | 1.26 |  | 
13 | O=C1C=C(N2CC2)C(=O)C(N2CC2)=C1N1CC1 [TRIAZIQUONE] | 0.13 | -0.171 | -2.85 |  | 8 | 3.8 |  | 1.06 | 3.52 | 2.72 | -3.14 | 2.66 | 1.32 |  | 

Reference: ChEMBL document CHEMBL1129476, “In vivo activity and hydrophobicity of cytostatic aziridinyl quinones” (J Med Chem, 1996)
